This is an account of results in ChEMBL document CHEMBL4130483, “Leishmanicidal and cytotoxic activity of hederagenin-bistriazolyl derivatives” (Eur J Med Chem, 2017).

Active and inactive are the calls of the source. Some results are limits rather than exact numbers.

Data set [1] in a line: Selectivity index, ratio of CC50 for human HepG2 cells to IC50 for antileishmanial activity against Leishmania infantum MHOM/BR/70/BH46 intracellular amastigotes infected in canine DH82 cells. In kind it is toxicity, cell-based. To be noted: read-out: Ratio CC50/IC50. The procedure, abridged:
(§1)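 SI = CC50 in BGM or HepG2 cells (MTT) divided by the intracellular amastigote IC50.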

For data set [2], the system named is Leishmania infantum. The data set is described as follows: Antileishmanial activity against Leishmania infantum MHOM/BR/70/BH46 intracellular amastigotes infected in canine DH82 cells assessed as as inhibition of cell growth incubated for 48 hrs by ELISA method. In kind it is functional, organism-based. The conditions noted are these: MHOM/BR/70/BH46, DH82, 48 h. The procedure, abridged: (§2)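 L. infantum BH46 intracellular amastigotes. Phase II testing at 0.1, 1.0, 10 and 100 μM. IC50 is the concentration inhibiting in vitro growth by 50%, taken from dose-response curves (log concentration vs inhibition) run in four replicates. Potassium antimonyl tartrate trihydrate served as positive control.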

The test system of data set [3] is SW-1736. The experiment in a line: Cytotoxicity against human SW1736 cells assessed as reduction in cell viability incubated fro 96 hrs by SRB assay. In kind it is functional, cell-based. To be noted: SW-1736, 96 h. The procedure, abridged: (§3)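 Sulforhodamine B photometric assay after 96 h treatment. Monolayers were grown in RPMI 1640 with L-glutamine, 10% heat-inactivated FBS and penicillin/streptomycin at 37 °C in humidified 5% CO2. Cut-off was 30 μM, or 60 μM for the parent. EC50 was averaged from at least three independent experiments, each in four replicates. Betulinic acid was the positive standard.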

Data set [4] is described as follows: Selectivity index, ratio of CC50 for African green monkey BGM cells to IC50 for antileishmanial activity against Leishmania infantum MHOM/BR/70/BH46 intracellular amastigotes infected in canine DH82 cells. In kind it is toxicity, cell-based. To be noted: read-out: Ratio CC50/IC50. The procedure, abridged: as §1
In data set [5] the test system is Leishmania infantum. The experiment in a line: Antileishmanial activity against Leishmania infantum MHOM/BR/70/BH46 intracellular amastigotes infected in canine DH82 cells assessed as as inhibition of cell growth at 1000 uM incubated for 48 hrs by ELISA method. In kind it is functional. To be noted: MHOM/BR/70/BH46, DH82, 48 h, read-out: GI. A general note: An ELISA detects its analyte on a solid surface through an enzyme-linked reagent.

Data set [6] in a line: Cytotoxicity in human HepG2 cells assessed as reduction in cell viability incubated for 48 hrs by MTT assay. In kind it is cell-based. The procedure, abridged: (§4)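 MTT colorimetric assay with microscopic monitoring. CC50 is the concentration cytotoxic to 50% of BGM or HepG2 cells. Potassium antimonyl tartrate trihydrate was the positive control.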
Data set [7] relates to FaDu. The experiment in a line: Cytotoxicity against human FADU cells assessed as reduction in cell viability incubated fro 96 hrs by SRB assay. In kind it is functional, cell-based. On the technique in general: The SRB assay estimates cell density from bound dye.
Data set [8] relates to HT-29. The data set is described as follows: Cytotoxicity against human HT-29 cells assessed as reduction in cell viability incubated fro 96 hrs by SRB assay. In kind it is functional, cell-based. The conditions noted are these: HT-29, 96 h. The procedure, abridged: as §3
Data set [9] relates to A-375. The experiment in a line: Cytotoxicity against human A375 cells assessed as reduction in cell viability incubated fro 96 hrs by SRB assay. In kind it is functional, cell-based. The conditions noted are these: A-375, 96 h. The procedure, abridged: as §3
Data set [10] is described as follows: Selectivity index, ratio of CC50 for dog DH82 cells to IC50 for antileishmanial activity against Leishmania infantum MHOM/BR/70/BH46 intracellular amastigotes infected in canine DH82 cells. To be noted: read-out: Ratio CC50/IC50. In kind it is toxicity, cell-based. The procedure, abridged: (§5)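 SI = CC50 in DH82 macrophages (MTT) divided by IC50 against intracellular L. infantum BH46 amastigotes.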

Data set [11] is described as follows: Ratio of selectivity index of test compound to hederagenin by measuring ratio of CC50 for dog DH82 cells to IC50 for antileishmanial activity against Leishmania infantum MHOM/BR/70/BH46 intracellular amastigotes infected in canine DH82 cells. In kind it is toxicity, cell-based.
Data set [12] relates to A2780. The data set is described as follows: Cytotoxicity against human A2780 cells assessed as reduction in cell viability incubated fro 96 hrs by SRB assay. In kind it is functional, cell-based. To be noted: A2780, 96 h. The procedure, abridged:
as §3

The nature of data set [13]: Ratio of selectivity index of test compound to potassium antimonyl tartrate by measuring ratio of CC50 for dog DH82 cells to IC50 for antileishmanial activity against Leishmania infantum MHOM/BR/70/BH46 intracellular amastigotes infected in canine DH82 cells. In kind it is toxicity, cell-based.
Data set [14] in a line: Cytotoxicity in dog DH82 cells assessed as reduction in cell viability incubated for 48 hrs by MTT assay. In kind it is cell-based, Canis lupus familiaris. The procedure, abridged:
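DH82 canine macrophage viability was monitored microscopically and by MTT colorimetric assay. CC50 is the concentration cytotoxic to 50% of DH82 cells. Potassium antimonyl tartrate trihydrate was the positive control.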
For orientation: Tetrazolium dyes change colour on reduction, which living cells bring about.

Data set [15] in a line: Cytotoxicity in African green monkey BGM cells assessed as reduction in cell viability incubated for 48 hrs by MTT assay. The conditions noted are these: chlorocebus aethiops. In kind it is cell-based. The procedure, abridged:
as §4

Data set [16] in a line: Selectivity index, ratio of CC50 for dog DH82 cells to IC50 for Leishmania infantum MHOM/BR/70/BH46 intracellular amastigotes infected in canine DH82 cells. In kind it is toxicity, cell-based. The procedure, abridged: as §5
The subject of data set [17] is Leishmania infantum. The experiment in a line: Antileishmanial activity against Leishmania infantum MHOM/BR/70/BH46 intracellular amastigotes infected in canine DH82 cells assessed as as inhibition of cell growth. In kind it is functional, organism-based. To be noted: MHOM/BR/70/BH46, DH82. The procedure, abridged: as §2
Data set [18] has as its system HT-29. The data set is described as follows: Induction of cell membrane permeability changes in human HT-29 cells at 15 uM incubated for 24 hrs by AO/PI staining based fluorescence microscopy. In kind it is functional. The procedure, abridged: (§6)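 HT29 cells were treated for 24 h, then stained with acridine orange and propidium iodide. Morphology and membrane permeability were assessed by fluorescence microscopy against an untreated control.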

The subject of data set [19] is HT-29. The data set is described as follows: Induction of cell morphology changes in human HT-29 cells at 15 uM incubated for 24 hrs by AO/PI staining based fluorescence microscopy. In kind it is functional. The procedure, abridged:
as §6

By IC50 is commonly meant the concentration that gives 50% inhibition. Broadly, the EC50 is the concentration at which the effect is half-maximal. The term CC50 denotes the concentration giving 50% cytotoxicity. For `Cc1ccc(C(=O)Cn2cc(COC[C@@]3(C)[C@@H]4CC[C@]5(C)[C@H](CC=C6[C@@H]7CC(C)(C)CC[C@]7(C(=O)OCc7cn(CC(=O)c8ccc(C)cc8)nn7)CC[C@]65C)[C@@]4(C)CC[C@@H]3O)nn2)cc1`, the selectivity ratio in data set [1], in data set [4] and in data set [10] was greater than 135 throughout. Moreover, the IC50 in [2] worked out at 7.4 µM. For the same compound, the EC50 in data set [3], in data set [7], in data set [8], in data set [9] and in data set [12] was greater than 30 µM each time. Further, the inhibition of growth at 1000 µM in data set [5] amounted to 63.7%. In addition, the CC50 at 48 h in data set [6], in data set [14] and in data set [15] was greater than 1000 µM in each case. In addition, the Ratio is listed as 14 in data set [11] and 10 in data set [13].

As to `CC1(C)CC[C@]2(C(=O)OCc3cn(Cc4ccccc4F)nn3)CC[C@]3(C)C(=CC[C@@H]4[C@@]5(C)CC[C@H](O)[C@@](C)(COCc6cn(Cc7ccccc7F)nn6)[C@@H]5CC[C@]43C)[C@@H]2C1`, the selectivity ratio in data set [1], in data set [4], in [16] and in data set [10] was greater than 178 in each case. For the same compound, the IC50 in data set [2] and in data set [17] was 5.6 µM each time. The EC50 is greater than 30 µM in data set [3]; greater than 30 µM in data set [7]; 16.3 µM in [8]; 28.5 µM in [9]; 21.6 µM in [12]. The inhibition of growth at 1000 µM in data set [5] worked out at 65%. Moreover, the CC50 at 48 h in [6], in [14] and in [15] was greater than 1000 µM throughout. Besides, the Ratio in data set [11] was determined as 8; in [13], 1780.

Turning to `CC1(C)CC[C@]2(C(=O)OCc3cn(CC(=O)c4ccc(C#N)cc4)nn3)CC[C@]3(C)C(=CC[C@@H]4[C@@]5(C)CC[C@H](O)[C@@](C)(COCc6cn(CC(=O)c7ccc(C#N)cc7)nn6)[C@@H]5CC[C@]43C)[C@@H]2C1`, the EC50 in data set [3] came to 11.9 µM; in data set [7], 12.1 µM; in data set [8], 7.4 µM; in [9], 10.6 µM; in data set [12], 11.2 µM. Also, the outcome in data set [18] and in data set [19] was inactive. Moreover, the inhibition of growth at 1000 µM in [5] was found to be 8.8%.
